Data from paper PMC6818095 (Journal of medicinal chemistry, 2014).

What was measured:
σ2 receptor = biological target: T1, σ2 receptor (Rattus norvegicus, UniProt Q5U3Y7); type: binding; conditions: for increase of selectivity for σ2 compared to 26 / increase of σ2 binding affinity compared to 26: relative to nonsubstituted 1H-[1,2,3]triazole carboxamide analogue 26; for lower binding affinity for σ2 receptor than corresponding methoxy-substituted congeners: 39e and 39f versus 39b and 39c
T1 sequence (Q5U3Y7 1-176): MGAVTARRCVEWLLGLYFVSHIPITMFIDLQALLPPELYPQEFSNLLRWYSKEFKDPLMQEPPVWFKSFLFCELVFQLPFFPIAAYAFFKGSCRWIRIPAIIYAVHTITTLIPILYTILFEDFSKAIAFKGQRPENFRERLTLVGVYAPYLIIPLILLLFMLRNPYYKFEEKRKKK

[1] = system: EMT-6 murine breast cancer cells; experiment: functional assay: cell viability; type: cell-based; conditions: for cytotoxicity (in words): EMT-6 cells, cell viability assay
In short: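 EMT-6 murine breast cancer cells grown in DMEM with 10% FBS and penicillin/streptomycin at 37 °C, 5% CO2; seeded 5 × 10^3 cells/well 24 h before dosing. Test compound in DMSO serially diluted in medium (final DMSO ≤1.0%), 24 or 48 h exposure. MTS reagent 1–2 h at 37 °C, A490. Viability relative to untreated cells; EC50 from dose–response curves; triplicate, mean ± SEM of three experiments.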

| increase of selectivity for σ2 compared to 26 (σ2 receptor) | increase of σ2 binding affinity compared to 26 (σ2 receptor) | SMILES | other results |
| --- | --- | --- | --- |
| 34 fold | 82 fold | COc1cc2c(cc1OC)CN(CCCCNC(=O)c1cn(Cc3ccccc3)nn1)CC2 [39d, 1-Benzyl-N-(4-(6,7-dimethoxy-3,4-dihydro-1H-isoquinolin-2-yl)-butyl)-1H-1,2,3-triazole-4-carboxamide] |  |
| 198 fold | 105 fold | COc1ccccc1Cn1cc(C(=O)NCCCCN2CCc3cc(OC)c(OC)cc3C2)nn1 [39a, N-(4-(6,7-Dimethoxy-3,4-dihydro-1H-isoquinolin-2-yl)butyl)-1-(2-methoxybenzyl)-1H-1,2,3-triazole-4-carboxamide] |  |
| 110 fold | 96 fold | COc1cccc(Cn2cc(C(=O)NCCCCN3CCc4cc(OC)c(OC)cc4C3)nn2)c1 [39b, N-(4-(6,7-Dimethoxy-3,4-dihydro-1H-isoquinolin-2-yl)butyl)-1-(3-methoxybenzyl)-1H-1,2,3-triazole-4-carboxamide] |  |
| 63 fold | 205 fold | COc1ccc(Cn2cc(C(=O)NCCCCN3CCc4cc(OC)c(OC)cc4C3)nn2)cc1 [39c, N-(4-(6,7-Dimethoxy-3,4-dihydro-1H-isoquinolin-2-yl)butyl)-1-(4-methoxybenzyl)-1H-1,2,3-triazole-4-carboxamide] |  |

Second part, the compound before the results:

| SMILES | increase of selectivity for σ2 compared to 26 (σ2 receptor) | increase of σ2 binding affinity compared to 26 (σ2 receptor) | other results |
| --- | --- | --- | --- |
| COc1cccc(-n2cc(C(=O)NCCCCN3CCc4cc(OC)c(OC)cc4C3)nn2)c1 [24e, N-(4-(6,7-Dimethoxy-3,4-dihydro-1H-isoquinolin-2-yl)butyl)-1-(3-methoxyphenyl)-1H-1,2,3-triazole-4-carboxamide] | 629 fold | 341 fold |  |
| COc1cc2c(cc1OC)CN(CCCCNC(=O)c1cn(-c3ccccc3OC)nn1)CC2 [24d, N-(4-(6,7-Dimethoxy-3,4-dihydro-1H-isoquinolin-2-yl)butyl)-1-(2-methoxyphenyl)-1H-1,2,3-triazole-4-carboxamide] | 817 fold | 682 fold |  |
| COc1cc2c(cc1OC)CN(CCCCNC(=O)c1cn(Cc3cccc(O)c3)nn1)CC2 [39e, N-(4-(6,7-Dimethoxy-3,4-dihydro-1H-isoquinolin-2-yl)butyl)-1-(3-hydroxybenzyl)-1H-1,2,3-triazole-4-carboxamide] |  |  | lower binding affinity for σ2 receptor than corresponding methoxy-substituted congeners (σ2 receptor): 2 fold |
| COc1cc2c(cc1OC)CN(CCCCNC(=O)c1cn(Cc3ccc(O)cc3)nn1)CC2 [39f, N-(4-(6,7-Dimethoxy-3,4-dihydro-1H-isoquinolin-2-yl)butyl)-1-(4-hydroxybenzyl)-1H-1,2,3-triazole-4-carboxamide] |  |  | lower binding affinity for σ2 receptor than corresponding methoxy-substituted congeners (σ2 receptor): 2 fold |
| COc1cccc(Cn2cc(C(=O)NCCN3CCc4cc(OC)c(OC)cc4C3)nn2)c1 [40e, N-(2-(6,7-Dimethoxy-3,4-dihydro-1H-isoquinolin-2-yl)ethyl)-1-(3-methoxybenthyl)-1H-1,2,3-triazole-4-carboxamide] |  |  | σ2 binding affinity lower than the 4-carbon spacer congeners (σ2 receptor; 2-carbon spacer 40a–40f versus 24d–24f and 39a–39c): 20 fold |
| Fc1ccc(-n2cc(CCCCN3CCC4(CC3)OCc3ccccc34)c3ccccc32)cc1 [siramesine, reference compound] |  |  | cytotoxicity (in words) [1]: potent cytotoxicity |
| COc1ccc(-n2cc(C(=O)NCCCCN3CCc4cc(OC)c(OC)cc4C3)nn2)cc1 [24f, N-(4-(6,7-Dimethoxy-3,4-dihydro-1H-isoquinolin-2-yl)butyl)-1-(4-methoxyphenyl)-1H-1,2,3-triazole-4-carboxamide] |  | 186 fold | cytotoxicity (in words) [1]: did not induce cytotoxicity; agonist/antagonist classification at the σ2 receptor ([1]; based on cytotoxicity in EMT-6 cells relative to siramesine): antagonist |
| COc1cc2c(cc1OC)CN(CCCCNC(=O)c1cc(-n3cc(CN(C)C)nn3)ccc1OCCF)CC2 [compound 65, N-(4-(6,7-Dimethoxy-3,4-dihydroisoquinolin-2(1H)-yl)butyl)-5-(4-((dimethylamino)methyl)-1H-1,2,3-triazol-1-yl)-2-(2-fluoroethoxy)benzamide] |  |  | σ2 binding affinity lower than lead compound 8 (σ2 receptor; 65 versus lead compound 8): 14 fold; σ2 binding affinity lower than lead compound 9 (σ2 receptor; 65 versus lead compound 9): 89 fold |
